ChEMBL document CHEMBL3421596, “A facile synthesis and microtubule-destabilizing properties of 4-(1H-benzo[d]imidazol-2-yl)-furazan-3-amines” (Eur J Med Chem, 2015)

Columns and labels:
Assay type in all cases: functional
Paracentrotus lividus [1] = assay: Antiproliferative activity in sea urchin embryo assessed as antimitotic activity by measuring cleavage alteration exposed for 8 to 20 mins after fertilization and 45 to 55 mins before first mitotic cycle completion measured 2.5 to […] after fertilization
Paracentrotus lividus [2] = assay: Antiproliferative activity in sea urchin embryo assessed as antimitotic activity by measuring cleavage arrest exposed for 8 to 20 mins after fertilization and 45 to 55 mins before first mitotic cycle completion measured 2.5 to […] after fertilization
Paracentrotus lividus [3] = assay: Antiproliferative activity in sea urchin embryo assessed as destabilization of microtubule by measuring embryo spinning after 15 mins to 20 hrs
[4] = Cytotoxicity against human NCI60 cells assessed as cell growth at 10 uM; conditions: read-out: Activity
How it was run: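 NCI60 panel screened by the NCI Developmental Therapeutics Program at a single 10 µM concentration; mean cell growth percent reported.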

[5] = Cytotoxicity against human NCI60 cells

| Compound | EC (Paracentrotus lividus [1]) [µM] | EC (Paracentrotus lividus [2]) [µM] | EC (Paracentrotus lividus [3]) [µM] | growth at 10 µM [4] [%] | GI50 [5] [nM] |
| --- | --- | --- | --- | --- | --- |
| Nc1nc(N)nc(Cn2c(-c3nonc3N)nc3ccccc32)n1 | >4 | >4 | >4 | 102 |  |
| COc1ccc(Cn2c(-c3nonc3NC(C)=O)nc3ccccc32)cc1 | >4 | >4 | >4 | 85 |  |
| N#Cc1ccc2[nH]c(-c3nonc3N)nc2c1 | >4 | >4 | >4 | 107 |  |
| Cc1ccc(NC(=O)Cn2c(-c3nonc3NC(=O)c3ccc(F)cc3)nc3ccccc32)cc1F |  |  |  | 71.8 |  |
| Cc1cccc(C)c1NC(=O)Cn1c(-c2nonc2N)nc2ccccc21 | >4 | >4 | >4 | 90.2 |  |
| Nc1nonc1-c1nc2ccccc2n1Cc1nnn[nH]1 | >4 | >4 | >4 | 103 |  |
| C#CCn1c(-c2nonc2N)nc2ccccc21 | >4 | >4 | >4 | 99.6 |  |
| COc1ccc(Cn2c(-c3nonc3N)nc3cc(C(F)(F)F)ccc32)cc1 | >4 | >4 | >4 | 81.1 |  |
| Nc1nonc1-c1nc2ccccc2[nH]1 | 2 | >4 | >4 | 103 |  |
| CC(=O)Nc1nonc1-c1nc2ccccc2n1Cc1ccccn1 | >4 | >4 | >4 | 104 |  |
| CC(=O)Nc1nonc1-c1nc2ccccc2n1Cc1ccc(C(C)(C)C)cc1 |  |  |  | 73.5 |  |
| Nc1nc(Cn2c(-c3nonc3N)nc3ccccc32)nc(N2CCCCC2)n1 | 4 | >4 | >4 | 87.7 |  |
| N#CCCNc1nonc1-c1nc2ccccc2n1CC(=O)c1ccc(N)cc1 [AVANBULIN] |  |  |  |  | 6.5 |
| CC(=O)Nc1nonc1-c1nc2ccccc2n1Cc1cccc(C(F)(F)F)c1 | >4 | >4 | >4 | 82.2 |  |
| Nc1nonc1-c1nc2ccccc2n1Cc1cc2c(cc1Cl)OCO2 | >4 | >4 | >4 | 88.3 |  |
| Nc1nonc1-c1nc2ccccc2n1Cc1ccc(Cl)cc1 | >4 | >4 | >4 | 85 |  |
| Cc1cc(C)cc(NC(=O)Cn2c(-c3nonc3N)nc3ccccc32)c1 | >4 | >4 | >4 | 109 |  |
| Nc1nonc1-c1nc2c(Cl)cccc2[nH]1 | 1 | >4 | >4 | 99.8 |  |
| CC(=O)Nc1nonc1-c1nc2ccccc2n1Cc1ccc(Cl)cc1Cl |  |  |  | 76.7 |  |
| N#CCn1c(-c2nonc2N)nc2ccccc21 | >4 | >4 | >4 | 102 |  |
| CCC(=O)Nc1nonc1-c1nc2ccccc2n1Cc1ccc(F)cc1Cl | >4 | >4 | >4 | 64.5 |  |
| COc1ccc(NC(=O)Cn2c(-c3nonc3N)nc3ccccc32)cc1Cl | >4 | >4 | >4 | 100 |  |
| Nc1nonc1-c1nc2cc3ccccc3cc2[nH]1 | 0.5 | 4 | >4 |  |  |
| COc1ccc2[nH]c(-c3nonc3-n3cccc3)nc2c1 | 2 | >4 | >4 | 104 |  |

| Compound | EC (Paracentrotus lividus [1]) [µM] | EC (Paracentrotus lividus [2]) [µM] | EC (Paracentrotus lividus [3]) [µM] | growth at 10 µM [4] [%] | GI50 [5] [nM] |
| --- | --- | --- | --- | --- | --- |
| CC(=O)Nc1nonc1-c1nc2ccccc2n1Cc1ccncc1 | >4 | >4 | >5 | 101 |  |
| c1ccc2[nH]c(-c3nonc3-n3cccc3)nc2c1 | >4 | >4 | >4 | 104 |  |
| Cn1c(-c2nonc2NC(=O)c2ccc(F)cc2)nc2ccccc21 |  |  |  | 99.5 |  |
| Nc1nonc1-c1nc2ccccc2n1CCO |  |  |  | 102 |  |
| CC(C)(C)c1ccc(Cn2c(-c3nonc3N)nc3ccccc32)cc1 | >4 | >4 | >4 | 67.4 |  |
| Nc1nonc1-c1nc2ccccc2n1Cc1cc2c(cc1Br)OCO2 | >4 | >4 | >4 | 86.1 |  |
| CC(=O)Nc1nonc1-c1nc2ccccc2n1Cc1ccc(C#N)cc1 | >4 | >4 | >4 | 94.1 |  |
| Nc1nonc1-c1nc2ccccc2n1Cc1ccccn1 | 2 | >4 | >4 | 89.3 |  |
| O=C(Nc1nonc1-c1nc2ccccc2n1Cc1ccncc1)c1ccncc1 | >4 | >4 | >4 | 97.1 |  |
| Nc1nonc1-c1nc2cc(Cl)ccc2[nH]1 | 2 | >4 | >5 | 97.1 |  |
| Nc1nonc1-c1nc2ccccc2n1Cc1c(F)cccc1Cl | >4 | >4 | >4 | 91.9 |  |
| Nc1nonc1-c1nc2ccccc2n1CC(=O)NCc1ccc(F)cc1 | 4 | >4 | >4 | 102 |  |
| Nc1nonc1-c1nc2ccccc2n1CC(=O)Nc1ccc2c(c1)COC2=O | 2 | 4 | >4 | 80.8 |  |
| Nc1nonc1-c1nc2cc(F)ccc2[nH]1 | 2 | >4 | >5 | 97.8 |  |
| Nc1nonc1-c1nc2ccccc2n1CC(=O)Nc1ccc(OC(F)(F)F)cc1 | 4 | >4 | >4 | 105 |  |
| N#Cc1ccc(Cn2c(-c3nonc3N)nc3ccccc32)cc1 | 4 | >4 | >4 | 79.8 |  |
| COc1ccc2[nH]c(-c3nonc3N)nc2c1 | 0.5 | >4 | >5 | 101 |  |
| C=CCn1c(-c2nonc2NC(C)=O)nc2ccccc21 | >4 | >4 | >4 | 96.5 |  |
| Nc1nonc1-c1nc2ccccc2n1Cc1ccncc1 |  |  |  | 97 |  |
| Nc1nonc1-c1nc2ccccc2n1CC(=O)Nc1ccc(F)c(Cl)c1 | 2 | >4 | >4 | 70.5 |  |
| Cc1ccc(Cn2c(-c3nonc3N)nc3ccccc32)cc1 |  |  |  | 70.4 |  |
| CCOc1ccc(Cn2c(-c3nonc3N)nc3ccccc32)cc1OCC | >4 | >4 | >4 | 81 |  |
| CN(C)c1nc(N)nc(Cn2c(-c3nonc3N)nc3ccccc32)n1 | 2 | >4 | >4 | 80.8 |  |
